Experimental data collected from several papers.
Lines come from different studies, so protocols differ.
Target: Activin receptor type-2A (ACVR2A, Homo sapiens, UniProt P27037)

| Compound | read-out | method | tested at | remaining binding |
| --- | --- | --- | --- | --- |
| Cc1cnc(Nc2ccc(C(=O)N3CCC(N4CCCC4)CC3)cc2)nc1-c1cc2ccccc2s1 | binding | competition with immobilised ligand | 1 µM | 69% |
| C[C@H]1CCN(c2nccc(-c3cnn4ncccc34)n2)C1 | binding | – | 1 µM | 96% |
| C[C@@H](c1ccc(-n2cnc3c(N)ncnc32)cc1)N1CCc2nn(C)c(Cc3ccccc3)c2C1=O | binding | competition with immobilised ligand | 0.1 µM | 92% |
| CN(C)c1nccc(-c2cnc3ncccn23)n1 | binding | – | 1 µM | 100% |
| O=C(Nc1c[nH]nc1C(=O)NC1CCNCC1)c1cc(F)cc(F)c1 | binding | competition with immobilised ligand | 1 µM | 100% |
| CN([C@@H]1CCc2c(CC(=O)O)c3ccccc3n2C1)S(=O)(=O)c1ccc(F)cc1 | cell-free assay | competition with immobilised ligand | 1 µM | 100% |
| CNC(=O)[C@@H]1CC[C@@H](n2c(-c3ccc4cnccc4c3)nc3ccc(C(=O)NCc4cccc(C(N)=O)c4)cc32)C1 | binding | competition with immobilised ligand | 1 µM | 100% |
| CN(CCCC(F)(F)F)c1nccc(-c2cnn3ncccc23)n1 | binding | – | 1 µM | 100% |
| C[C@H](c1ccnc(Nc2nc3ccc(-c4cc(N(C)C)ncn4)cc3[nH]2)c1)N1CCN(C(=O)CC(F)(F)F)CC1 | cell-free assay | competition with immobilised ligand | 0.1 µM | 100% |
| c1cnn2ncc(-c3ccnc(N4CCC45COC5)n3)c2c1 | binding | – | 1 µM | 99% |
| O=C1NC(c2ccccn2)Sc2ccccc21 (stereo not shown) | cell-free assay | competition with immobilised ligand | 1 µM | 100% |
| COc1ncc2cc3ccccc3nc2c1C#N | cell-free assay | competition with immobilised ligand | 5 µM | 85% |
| O=C(NCCCC1CCCCC1)c1ccc(CNC(=O)c2cnn(-c3ccccc3)c2C(F)(F)F)cc1 | cell-free assay | competition with immobilised ligand | 0.1 µM | 83% |
| CN(c1nccc(-c2cnn3ncccc23)n1)C1CC1 | binding | – | 1 µM | 100% |
| CC1=C(C#N)C(c2ccc3c(c2)c(NC(=O)c2ccccc2C)nn3C)C(C#N)=C(C)N1 | cell-free assay | competition with immobilised ligand | 1 µM | 97% |
| O=C(NCCCN1CCOCC1)c1ccc(Nc2ncc(Cl)c(-c3ccc(Cl)s3)n2)cc1 | binding | competition with immobilised ligand | 1 µM | 90% |
| C=CC(=O)N1CCC(C(=O)NCC(=O)N2CCN(c3nc(-c4cnc(N)nc4C(F)F)nc(N4CCOCC4)n3)CC2)CC1 | binding | competition with immobilised ligand | 1 µM | 86% |
| N[C@H]1CCN(c2nccc(-c3cnn4ncccc34)n2)C1 | binding | – | 1 µM | 100% |
| O=C(Nc1cccnn1)N1CCC(=Cc2cccc(Oc3ccc(C(F)(F)F)cn3)c2)CC1 | cell-free assay | competition with immobilised ligand | 1 µM | 100% |
| O=C(c1ccc(Nc2nccc(-c3cc4ccccc4s3)n2)cc1)N1CCC(N2CCCC2)CC1 | binding | competition with immobilised ligand | 1 µM | 90% |
| COc1ccc2c(O[C@@H]3C[C@H]4C(=O)N[C@]5(C(=O)O)CC5/C=C\CCCCC[C@H](NC(=O)OC5CCCC5)C(=O)N4C3)cc(-c3csc(NC(=O)C(C)C)n3)nc2c1C (stereo partly shown) | cell-free assay | competition with immobilised ligand | 1 µM | 72% |
| CCN1CCN(Cc2ccc(C(=O)Nc3ccc(C)c(Oc4ccc5c(c4)CC(=O)N5)c3)cc2C(F)(F)F)CC1 | binding | competition with immobilised ligand | 1 µM | 100% |
